In PubChem BioAssay AID504654 (Molecular Libraries Program, Specialized Chemistry Center, …, 2011) one finds IC50 data, which are given here for ten molecules.

Activity calls are given as the source filed them.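 How the source made its calls: active means IC50 of at least 20 µM; inactive means IC50 below 20 µM.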

For this assay, the target named is HeLa ODD-luciferase turnover, degradation rate luminescence. In words: inhibitors of ODD-luciferase turnover, p97-independent, SAR follow-up, counter-screen for p97 inhibitor project, cell-based, HeLa, luminescence (AID 504654). The procedure, abridged: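 Assay system: Human HeLa line with stable ODD-luciferase reporter | Detection: Luminescence after luciferin substrate addition | Read-out: IC50 from Langmuir fit of percent remaining degradation rate | Reagent: MG132 4 µM proteasome block before chase, then washed out | Times: 1 h MG132 block, 70/90/120/150 min chase | Control set: DMSO wells as reference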
Background: A counterscreen serves to expose hits that act by an unwanted route or on another target.

In general, IC50 refers to the concentration that inhibits the measured activity by half. As for `COc1cccc2c(NCc3ccccc3)nc(Nc3cccc(Cl)c3)nc12`, the IC50 result was “inactive”. In the case of `COc1cccc2c(NCc3ccccc3)nc(Nc3nc4ccccc4n3C)nc12`, the IC50 result was “inactive”. The same measure for `c1ccc(CNc2nc(N3CCOc4ccccc43)nc3ccsc23)cc1`: “inactive”; for `COc1cccc2c(NCc3ccccc3)nc(NCc3ccccc3)nc12`: “inactive”; for `COc1cccc2c(NCc3ccccc3)nc(NCc3cccs3)nc12`: “inactive”. The result for `Fc1cccc(CNc2nc(NCc3ccccc3)c3ccccc3n2)c1` reads “inactive”; that for `COc1cccc2c(NCc3ccccc3)nc(-n3c(=O)oc4ccccc43)nc12`, more than 20 µM. On to `FC(F)(F)c1ccc(CNc2nc(NCc3ccccc3)c3ccccc3n2)cc1`, for which the IC50 result was “inactive”. As to `Cc1ccc(CNc2nc(NCc3ccccc3)c3ccccc3n2)cc1`, the IC50 entry is “inactive”. The result for `Brc1cccc(CNc2nc(NCc3ccccc3)c3ccccc3n2)c1` reads “inactive”.
